The record followed here is ChEMBL document CHEMBL3856257, “Benzo[b]thiophene-2-carboxamide derivatives as potent urotensin-II receptor antagonists” (Bioorg Med Chem Lett, 2016).

Chain of CYP2D6 (P10635 whole entry): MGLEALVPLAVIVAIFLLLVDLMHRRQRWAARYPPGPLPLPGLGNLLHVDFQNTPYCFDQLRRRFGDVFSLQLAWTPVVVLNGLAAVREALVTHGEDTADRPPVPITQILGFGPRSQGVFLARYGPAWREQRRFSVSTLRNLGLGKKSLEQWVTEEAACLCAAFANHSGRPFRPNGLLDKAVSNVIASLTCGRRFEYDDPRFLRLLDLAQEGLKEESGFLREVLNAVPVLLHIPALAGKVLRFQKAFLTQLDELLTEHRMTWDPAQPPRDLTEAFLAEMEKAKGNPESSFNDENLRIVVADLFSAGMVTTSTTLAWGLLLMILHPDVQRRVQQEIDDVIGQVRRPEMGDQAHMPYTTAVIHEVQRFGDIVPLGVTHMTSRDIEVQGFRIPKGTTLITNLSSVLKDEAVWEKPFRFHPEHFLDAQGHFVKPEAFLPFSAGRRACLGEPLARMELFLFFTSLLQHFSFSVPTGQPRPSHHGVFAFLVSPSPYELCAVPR

System in one data set: not listed separately
The data set is described as follows: Metabolic stability in human liver microsomes after 30 mins. The class given is ADME. Particulars: read-out: Stability.
Take `N#Cc1ccc2sc(C(=O)NC3CCN(Cc4ccc(OC5CCNCC5)c(Br)c4)CC3)cc2c1`: the remaining at 0.5 h was found to be 85%.

System in a further data set: not listed separately
The data set is described as follows: Metabolic stability in rat liver microsomes after 30 mins. In kind it is ADME. Particulars: read-out: Stability.
Turning to `N#Cc1ccc2sc(C(=O)NC3CCN(Cc4ccc(OC5CCNCC5)c(Br)c4)CC3)cc2c1`, the remaining at 0.5 h was 74%.

Another data set has as its target CYP2D6 (Homo sapiens, UniProt P10635). As to the kind of experiment: Inhibition of CYP2D6 (unknown origin) at 10 uM. The class given is ADME.
Conditions: not given
In turn, `N#Cc1ccc2sc(C(=O)NC3CCN(Cc4ccc(OC5CCNCC5)c(Br)c4)CC3)cc2c1` showed an inhibition at 10 µM of 55%.

A further data set deals with CYP3A4 (Homo sapiens, UniProt P08684). The data set is described as follows: Inhibition of CYP3A4 (unknown origin) at 10 uM. In kind it is ADME.
Chain of CYP3A4 (P08684 whole entry): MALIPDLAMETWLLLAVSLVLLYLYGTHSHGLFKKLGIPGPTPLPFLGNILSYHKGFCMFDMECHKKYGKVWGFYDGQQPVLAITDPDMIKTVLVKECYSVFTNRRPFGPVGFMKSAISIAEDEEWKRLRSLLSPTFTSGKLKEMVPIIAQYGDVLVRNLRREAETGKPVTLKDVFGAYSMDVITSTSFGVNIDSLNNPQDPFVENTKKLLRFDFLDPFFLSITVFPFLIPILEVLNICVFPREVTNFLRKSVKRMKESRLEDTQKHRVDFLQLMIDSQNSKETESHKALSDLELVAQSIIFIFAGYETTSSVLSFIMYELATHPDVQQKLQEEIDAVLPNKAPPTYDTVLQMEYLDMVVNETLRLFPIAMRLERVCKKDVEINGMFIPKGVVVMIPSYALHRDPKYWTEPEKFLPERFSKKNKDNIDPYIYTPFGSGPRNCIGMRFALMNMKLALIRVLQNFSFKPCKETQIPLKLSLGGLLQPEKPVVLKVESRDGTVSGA
Conditions: not given
`N#Cc1ccc2sc(C(=O)NC3CCN(Cc4ccc(OC5CCNCC5)c(Br)c4)CC3)cc2c1`: the inhibition at 10 µM was 75%.

The target in another data set is T1, Urotensin-2 receptor (Homo sapiens, UniProt Q9UKP6).
T1 sequence (Q9UKP6 whole entry): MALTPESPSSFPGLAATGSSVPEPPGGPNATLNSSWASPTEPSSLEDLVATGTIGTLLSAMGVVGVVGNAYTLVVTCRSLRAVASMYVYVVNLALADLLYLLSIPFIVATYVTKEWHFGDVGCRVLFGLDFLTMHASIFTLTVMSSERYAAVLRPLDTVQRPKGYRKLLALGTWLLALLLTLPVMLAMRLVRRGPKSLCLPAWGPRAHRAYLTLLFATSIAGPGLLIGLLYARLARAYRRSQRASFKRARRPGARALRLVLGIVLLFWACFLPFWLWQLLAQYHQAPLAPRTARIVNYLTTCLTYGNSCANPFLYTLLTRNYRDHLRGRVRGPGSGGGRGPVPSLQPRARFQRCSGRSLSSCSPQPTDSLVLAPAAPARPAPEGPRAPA
The data set is described as follows: Displacement of europium-labeled urotensin-2 from human recombinant urotensin-2 receptor expressed in HEK293 cell membranes after 90 mins by filtration based time resolved fluorometric assay.
Conditions: not given
In short, it runs like this: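 Competitive binding against Eu-labeled U-II on membranes of HEK293 cells expressing human UT receptor, read by time-resolved fluorometry. IC50 values are means of at least two measurements.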
Take `O=C(NC1CCN(Cc2ccc(OC3CCNCC3)c(Br)c2)CC1)c1cc2cc(Cl)ccc2s1`: the IC50 is 51 nM.

Regarding `N#Cc1ccc2cc(C(=O)NC3CCN(Cc4ccc(OC5CCNCC5)c(Br)c4)CC3)sc2c1`, the 50% inhibitory concentration (IC50) came to 80 nM.

For `Cc1ccc(-c2ccc3cc(C(=O)NC4CCN(Cc5ccc(OC6CCNCC6)c(Br)c5)CC4)sc3c2)cc1`, the IC50 was found to be 140 nM.

For `O=C(NC1CCN(Cc2ccc(OC3CCNCC3)c(Br)c2)CC1)c1cc2cc(C(F)(F)F)ccc2s1`, the IC50 came to 100 nM.

For the molecule `O=C(NC1CCN(Cc2ccc(OC3CCNCC3)c(Br)c2)CC1)c1cc2ccc(-c3ccc(Cl)cc3)cc2s1`, the IC50 turned out to be 140 nM.

Turning to `COc1ccccc1-c1ccc2cc(C(=O)NC3CCN(Cc4ccc(OC5CCNCC5)c(Br)c4)CC3)sc2c1`, the 50% inhibitory concentration (IC50) amounted to 560 nM.

With `O=C(NC1CCN(Cc2ccc(OC3CCNCC3)c(Br)c2)CC1)c1cc2cc(Br)ccc2s1`, the IC50 is 86 nM.

As for `O=C(NC1CCN(Cc2ccc(OC3CCNCC3)c(Br)c2)CC1)c1cnccn1`, the IC50 was found to be 610 nM.

As to `O=C(NC1CCN(Cc2ccc(OC3CCNCC3)c(Br)c2)CC1)c1cc2cc(F)ccc2s1`, the IC50 was 53 nM.

In the case of `O=C(NC1CCN(Cc2ccc(OC3CCNCC3)c(Br)c2)CC1)c1cc2ccccc2s1`, the IC50 stood at 63 nM.

As to `O=C(NC1CCN(Cc2ccc(OC3CCNCC3)c(Br)c2)CC1)c1cscn1`, the IC50 came to 970 nM.

For `O=C(NC1CCN(Cc2ccc(OC3CCNCC3)c(Br)c2)CC1)c1ccco1`, the IC50 amounted to 770 nM.

On to `O=C(NC1CCN(Cc2ccc(OC3CCNCC3)c(Br)c2)CC1)c1cc2cc(-c3ccccc3)ccc2s1`, for which the IC50 worked out at 310 nM.

Regarding `COc1ccc2sc(C(=O)NC3CCN(Cc4ccc(OC5CCNCC5)c(Br)c4)CC3)cc2c1`, the IC50 came to 100 nM.

Turning to `O=C(NC1CCN(Cc2ccc(OC3CCNCC3)c(Br)c2)CC1)c1ccccn1`, the IC50 was 120 nM.

In the case of `Cc1ccc2sc(C(=O)NC3CCN(Cc4ccc(OC5CCNCC5)c(Br)c4)CC3)cc2c1`, the half-inhibitory concentration (IC50) was found to be 74 nM.

For the molecule `COc1ccc(-c2ccc3cc(C(=O)NC4CCN(Cc5ccc(OC6CCNCC6)c(Br)c5)CC4)sc3c2)cc1`, the IC50 came out at 49 nM.

As to `O=C(NC1CCN(Cc2ccc(OC3CCNCC3)c(Br)c2)CC1)c1ccno1`, the IC50 amounted to 340 nM.

Take `O=C(NC1CCN(Cc2ccc(OC3CCNCC3)c(Br)c2)CC1)c1cc2cc([N+](=O)[O-])ccc2s1`: the IC50 was 49 nM.

Consider `N#Cc1ccc2sc(C(=O)NC3CCN(Cc4ccc(OC5CCNCC5)c(Br)c4)CC3)cc2c1`, for which the IC50 was 25 nM.

For `O=C(NC1CCN(Cc2ccc(OC3CCNCC3)c(Br)c2)CC1)c1cc2ccc(-c3ccc(F)cc3)cc2s1`, the IC50 worked out at 74 nM.

Turning to `O=C(NC1CCN(Cc2ccc(OC3CCNCC3)c(Br)c2)CC1)c1cc2ccc(-c3ccccc3)cc2s1`, the IC50 came to 90 nM.

For the molecule `O=C(NC1CCN(Cc2ccc(OC3CCNCC3)c(Br)c2)CC1)c1cccs1`, the half-inhibitory concentration (IC50) came out at 130 nM.

Regarding `CCc1ccc2sc(C(=O)NC3CCN(Cc4ccc(OC5CCNCC5)c(Br)c4)CC3)cc2c1`, the IC50 was 180 nM.

With `COc1cccc(-c2ccc3cc(C(=O)NC4CCN(Cc5ccc(OC6CCNCC6)c(Br)c5)CC4)sc3c2)c1`, the half-maximal inhibitory concentration (IC50) worked out at 87 nM.
